Assay results gathered from unrelated publications.
Each line is one published result; the experiments were not run side by side. In brackets after ≈: the same amount, converted by molar mass.

SMILES | tested on | assay | conditions | endpoint | result
Clc1ccc(COC(Cn2ccnc2)c2ccc(Cl)cc2Cl)c(Cl)c1 (centres unmarked) | Nakaseomyces glabratus | microbial growth, broth dilution | – | MIC80 | 0.125 µg/mL (≈ 0.3 µM)
CCc1nc(C(N)=O)c(Nc2ccc(N3CCC(N4CCN(C)CC4)CC3)c(OC)c2)nc1NC1CCOCC1 | HCC827 | cell growth or viability | 72 h | GI50 | 283 nM
COc1cc(C2=CCCCc3c2ccc(OC)c3OC(C)c2cnc([N+](=O)[O-])n2C)cc(OC)c1OC (centres unmarked) | – | tubulin polymerisation, inhibitor | 20 min | IC50 | > 20000 nM
O=C(Nc1ccccc1)c1ccc(COC(Cn2ccnc2)c2ccc(Cl)cc2Cl)cc1 (centres unmarked) | Nakaseomyces glabratus | microbial growth, broth dilution | – | MIC80 | 0.25 µg/mL (≈ 0.536 µM)
Cc1n[nH]c2ccc3nc(-c4ccc(C(=O)NCCN(C)C)cc4)c4c(c3c12)CCCC4 | HCC827 | cell growth or viability | 72 h | GI50 | 4070 nM
COc1cc(C2=CCCc3c2ccc(OC)c3OC(C)c2ccc([N+](=O)[O-])s2)cc(OC)c1OC (centres unmarked) | – | tubulin polymerisation, inhibitor | 20 min | IC50 | > 20000 nM
CCCCn1cnc2ccc(-c3ccc(NC(=O)NCCC)nc3)cc2c1=O | HCC827 | cell growth or viability, CCK-8 | 72 h | IC50 | > 10000 nM
COc1cc(C2=CCCCc3c2ccc(OC)c3OC(C)c2ccc([N+](=O)[O-])s2)cc(OC)c1OC (centres unmarked) | – | tubulin polymerisation, inhibitor | 20 min | IC50 | > 20000 nM
Cc1nc(Nc2ncc(C(=O)Nc3c(C)cccc3Cl)s2)cc(N2CC[C@H](O)C2)n1 | Daudi | cell growth or viability, ATP luminescence | 10 µM, 72 h | inhibition | 75%
CCCn1cnc2ccc(-c3ccc(NC(=O)CC4CCC4)nc3)cc2c1=O | HCC827 | cell growth or viability, CCK-8 | 72 h | IC50 | 1210 nM
O=C(Nc1cccc(Cl)c1)c1ccc(COC(Cn2ccnc2)c2ccc(Cl)cc2Cl)cc1 (centres unmarked) | Nakaseomyces glabratus | microbial growth, broth dilution | – | MIC80 | 0.25 µg/mL (≈ 0.499 µM)
CCCn1cnc2ccc(-c3ccc(N4CCC(C)CC4=O)nc3)cc2c1=O (centres unmarked) | HCC827 | cell growth or viability, CCK-8 | 72 h | IC50 | > 10000 nM
Cc1n[nH]c2ccc3nc(-c4ccc(C(=O)NCCN(C)C)cc4F)c4c(c3c12)CCCC4 | HCC827 | cell growth or viability | 72 h | GI50 | 611 nM
CCCCn1cnc2ccc(-c3ccc(NC(=O)Nc4ccc(C(F)(F)F)cc4)nc3)cc2c1=O | HCC827 | cell growth or viability, CCK-8 | 72 h | IC50 | > 10000 nM
CN(C)CCNC(=O)c1ccc(-c2nc3ccc4[nH]ncc4c3c3c2CCCC3)c(F)c1 | HCC827 | cell growth or viability | 72 h | GI50 | 1010 nM
CCCCC(=O)Nc1ccc(-c2ccc3ncn(CCC(C)C)c(=O)c3c2)cn1 | HCC827 | cell growth or viability, CCK-8 | 72 h | IC50 | 550 nM
OC(Cn1cncn1)(Cn1cncn1)c1ccc(F)cc1F | Nakaseomyces glabratus | microbial growth, broth dilution | – | MIC80 | 8 µg/mL (≈ 26.1 µM)
